Results from PMC5041297 (Clinical cancer research : an official journal of the …, 2016).
Read-outs that look alike come from different tables or passages of the source.

Experiments:
PARP = conditions: cited from earlier work
purified kinases = conditions: cited from earlier work; for inhibition of certain kinases: high concentrations, cell-free conditions
[1] = tested on: MPN erythroid and myeloid progenitors; assay: Colony forming assay, mononuclear cells from MPN patients; type: cell-based, human; conditions: for IC50: Homo sapiens
Outline: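 Peripheral-blood mononuclear cells from patients, Ficoll-Hypaque purified, washed into RPMI 1640 and mixed with methylcellulose medium containing PARP inhibitor (0, 0.5, 1, 2.5, 5, 10, 20 μM or 0, 0.25, 0.5, 1, 2, 5 μM; DMSO 0.1%). 1–5 × 10^5 cells per plate, 2–4 replicate plates, 37 °C, 5% CO2. Colonies (>40 cells) scored at 10–14 days (some CMMoL at 5–7 days). IC50 is 50% of diluent-control colonies, from linear regression after exponential transformation.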

Row | IC50 ([1]; read-out: IC50 values averaging, CML samples) [nM] | IC50 ([1]; read-out: IC50 values averaging, CMMoL samples) [nM] | IC50 ([1]; read-out: mean IC50, JAK2V617F mutated samples) [nM] | IC50 ([1]; read-out: veliparib IC50s, 5 of 16 individual JAK2 mutated samples) [nM] | IC50 lower in MPN samples with impaired RAD51 foci formation compared to those without ([1]; on average, p = 0.028) [fold] | Compound | more potent in vitro (olaparib relative to veliparib) (PARP) | off-target kinase inhibitory activity (purified kinases) | inhibition of certain kinases (purified kinases) | IC50 lower in MPN samples than in normal controls ([1]; average, MPN samples vs normal controls, P<0.0001) [fold]
1 |  |  |  |  |  | O=C(c1cc(Cc2n[nH]c(=O)c3ccccc23)ccc1F)N1CCN(C(=O)C2CC2)CC1 [Olaparib] | roughly 10 fold | lacks this off-target kinase inhibitory activity |  | 
2 |  |  |  |  |  | CN(C)CC(=O)Nc1ccc2[nH]c(=O)c3ccccc3c2c1 [PJ-34] |  |  | might also inhibit certain kinases | 
3 | 3000 | 3000 | 5700 | < 2000 | 3 | C[C@]1(c2nc3c(C(N)=O)cccc3[nH]2)CCCN1 [Veliparib] |  |  | might also inhibit certain kinases | 4
